Calls of active or inactive are those of the source. The rule behind the calls is not given here.
Key:
[1] = Solubility in water; assay type: physicochemical; conditions: buffer
PBMC [2] = test: Activation of human PBMC assessed as down-regulation of CD14 expression at 20 uM after 4 days by flow cytometry; assay type: functional, cell-based
Procedure, shortened: (§1)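 Fresh blood from healthy adult donors; PBMC isolated on Ficoll-Paque gradient (800 g, 30 min, room temperature), washed twice and cultured at 1.5 million cells/mL in RPMI 1640 with penicillin/streptomycin, 1 mM pyruvate and 10% heat-inactivated FCS. Sterile-filtered dendrimer was added at the final concentration. Monocytes were gated by morphology. The readout was HLA-DR (FITC) or CD14 (PE-Pc5) staining, given as the mfi ratio versus isotype control. Three donors were tested.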

PBMC [3] = test: Activation of human PBMC assessed as down-regulation of HLA-DR expression by flow cytometry; assay type: functional, cell-based; procedure, shortened: as §1
PBMC [4] = test: Activation of human PBMC assessed as down-regulation of HLA-DR expression at 20 uM after 4 days by flow cytometry; assay type: functional, cell-based; procedure, shortened: as §1
PBMC [5] = test: Activation of human PBMC assessed as down-regulation of CD14 expression at 2 uM after 4 days by flow cytometry; assay type: functional, cell-based; procedure, shortened: as §1
PBMC [6] = test: Cytotoxicity against long-lasting cultures of human PBMC; assay type: cell-based
PBMC [7] = test: Activation of human PBMC assessed as down-regulation of CD14 expression by flow cytometry; assay type: functional, cell-based; procedure, shortened: as §1
PBMC [8] = test: Activation of human PBMC assessed as occurrence of bigger and granular monocytes by flow cytometry; assay type: functional, cell-based
Procedure, shortened: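 Donor PBMC were prepared on Ficoll-Paque and cultured in complete RPMI 1640 (10% heat-inactivated FCS, 1.5 million cells/mL) with sterile-filtered dendrimer at the final concentration. By flow cytometry (LSR-II), monocytes were selected on scatter morphology, and the read-out was an increase in cell size and granularity.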

PBMC [9] = test: Activation of human PBMC assessed as down-regulation of HLA-DR expression at 2 uM after 4 days by flow cytometry; assay type: functional, cell-based; procedure, shortened: as §1
PBMC [10] = test: Activation of human PBMC assessed as down-regulation of HLA-DR expression after 4 days by flow cytometry; assay type: functional, cell-based; procedure, shortened: as §1
PBMC [11] = test: Activation of human PBMC assessed as down-regulation of CD14 expression after 4 days by flow cytometry; assay type: functional, cell-based; procedure, shortened: as §1

Row | solubility [1] | Compound | Activity (PBMC [2]) | Activity (PBMC [3]) | Activity (PBMC [4]) | Activity (PBMC [5]) | Activity (PBMC [6]) | Activity (PBMC [7]) | Activity (PBMC [8]) | Activity (PBMC [9]) | Activity (PBMC [10]) | Activity (PBMC [11])
1 | Soluble | CCCCN(CP(=O)([O-])O)C(c1ccc(OP(=S)(Oc2ccc(C(N(CCCC)CP(=O)([O-])O)P(=O)([O-])O)cc2)N(C)/N=C/c2ccc(OP3(Oc4ccc(/C=N/N(C)P(=S)(Oc5ccc(C(N(CCCC)CP(=O)([O-])O)P(=O)([O-])O)cc5)Oc5ccc(C(N(CCCC)CP(=O)([O-])O)P(=O)([O-])O)cc5)cc4)=NP(Oc4ccc(/C=N/N(C)P(=S)(Oc5ccc(C(N(CCCC)CP(=O)([O-])O)P(=O)([O-])O)cc5)Oc5ccc(C(N(CCCC)CP(=O)([O-])O)P(=O)([O-])O)cc5)cc4)(Oc4ccc(/C=N/N(C)P(=S)(Oc5ccc(C(N(CCCC)CP(=O)([O-])O)P(=O)([O-])O)cc5)Oc5ccc(C(N(CCCC)CP(=O)([O-])O)P(=O)([O-])O)cc5)cc4)=NP(Oc4ccc(/C=N/N(C)P(=S)(Oc5ccc(C(N(CCCC)CP(=O)([O-])O)P(=O)([O-])O)cc5)Oc5ccc(C(N(CCCC)CP(=O)([O-])O)P(=O)([O-])O)cc5)cc4)(Oc4ccc(/C=N/N(C)P(=S)(Oc5ccc(C(N(CCCC)CP(=O)([O-])O)P(=O)([O-])O)cc5)Oc5ccc(C(N(CCCC)CP(=O)([O-])O)P(=O)([O-])O)cc5)cc4)=N3)cc2)cc1)P(=O)([O-])O.[Na+].[Na+].[Na+].[Na+].[Na+].[Na+].[Na+].[Na+].[Na+].[Na+].[Na+].[Na+].[Na+].[Na+].[Na+].[Na+].[Na+].[Na+].[Na+].[Na+].[Na+].[Na+].[Na+].[Na+] (stereo not drawn) | Active | Active | Active | Active | Toxic | Active | Active | Active |  | 
2 |  | CN(CP(=O)(O)O)C(c1ccc(OP(=S)(Oc2ccc(C(N(C)CP(=O)(O)O)P(=O)(O)O)cc2)N(C)/N=C/c2ccc(OP3(Oc4ccc(/C=N/N(C)P(=S)(Oc5ccc(C(N(C)CP(=O)(O)O)P(=O)(O)O)cc5)Oc5ccc(C(N(C)CP(=O)(O)O)P(=O)(O)O)cc5)cc4)=NP(Oc4ccc(/C=N/N(C)P(=S)(Oc5ccc(C(N(C)CP(=O)(O)O)P(=O)(O)O)cc5)Oc5ccc(C(N(C)CP(=O)(O)O)P(=O)(O)O)cc5)cc4)(Oc4ccc(/C=N/N(C)P(=S)(Oc5ccc(C(N(C)CP(=O)(O)O)P(=O)(O)O)cc5)Oc5ccc(C(N(C)CP(=O)(O)O)P(=O)(O)O)cc5)cc4)=NP(Oc4ccc(/C=N/N(C)P(=S)(Oc5ccc(C(N(C)CP(=O)(O)O)P(=O)(O)O)cc5)Oc5ccc(C(N(C)CP(=O)(O)O)P(=O)(O)O)cc5)cc4)(Oc4ccc(/C=N/N(C)P(=S)(Oc5ccc(C(N(C)CP(=O)(O)O)P(=O)(O)O)cc5)Oc5ccc(C(N(C)CP(=O)(O)O)P(=O)(O)O)cc5)cc4)=N3)cc2)cc1)P(=O)(O)O (stereo not drawn) | Active |  | Active | Active |  |  |  | Active |  | 
3 | Soluble | C=CCN(CP(=O)([O-])O)C(c1ccc(OP(=S)(Oc2ccc(C(N(CC=C)CP(=O)([O-])O)P(=O)([O-])O)cc2)N(C)/N=C/c2ccc(OP3(Oc4ccc(/C=N/N(C)P(=S)(Oc5ccc(C(N(CC=C)CP(=O)([O-])O)P(=O)([O-])O)cc5)Oc5ccc(C(N(CC=C)CP(=O)([O-])O)P(=O)([O-])O)cc5)cc4)=NP(Oc4ccc(/C=N/N(C)P(=S)(Oc5ccc(C(N(CC=C)CP(=O)([O-])O)P(=O)([O-])O)cc5)Oc5ccc(C(N(CC=C)CP(=O)([O-])O)P(=O)([O-])O)cc5)cc4)(Oc4ccc(/C=N/N(C)P(=S)(Oc5ccc(C(N(CC=C)CP(=O)([O-])O)P(=O)([O-])O)cc5)Oc5ccc(C(N(CC=C)CP(=O)([O-])O)P(=O)([O-])O)cc5)cc4)=NP(Oc4ccc(/C=N/N(C)P(=S)(Oc5ccc(C(N(CC=C)CP(=O)([O-])O)P(=O)([O-])O)cc5)Oc5ccc(C(N(CC=C)CP(=O)([O-])O)P(=O)([O-])O)cc5)cc4)(Oc4ccc(/C=N/N(C)P(=S)(Oc5ccc(C(N(CC=C)CP(=O)([O-])O)P(=O)([O-])O)cc5)Oc5ccc(C(N(CC=C)CP(=O)([O-])O)P(=O)([O-])O)cc5)cc4)=N3)cc2)cc1)P(=O)([O-])O.[Na+].[Na+].[Na+].[Na+].[Na+].[Na+].[Na+].[Na+].[Na+].[Na+].[Na+].[Na+].[Na+].[Na+].[Na+].[Na+].[Na+].[Na+].[Na+].[Na+].[Na+].[Na+].[Na+].[Na+] (stereo not drawn) | Active | Active | Active | Active |  | Active | Active | Active | Dose-dependent effect | Dose-dependent effect
